# An excerpt weighted towards active compounds, which were near 4.8% of everything screened.
# Calb FLC = C. albicans growth modulation with fluconazole; C. albicans CaCi-2 (fluconazole-resistant clinical isolate) + fluconazole, Alamar Blue growth, 48 h; growth inhibition, % (concentration not given with the values); hit rate 0.57% among 300,000;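 active = growth inhibition above about 58% in most replicates, limit read from the data, passing the limit was not always enough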;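 note: all wells also contain fluconazole at 8 µg/ml as a sub-toxic cotreatment; 0% = median of DMSO wells and 100% = median of geldanamycin control wells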
# UCH37 inh = human UCH37 deubiquitinating enzyme inhibition | hit rate 0.33% among 330,000 | purified proteasome/UCH37, Ub-AMC cleavage fluorescence | inhibition, % (no concentration beside the values) | Q9Y5K5;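 active = mean inhibition over replicate wells above about 20%, limit read from the data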;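 note: 0% = compound-free wells with enzyme and 100% = wells lacking proteasome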
#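 assay system = human UCH37 enzyme supplied as purified proteasome complex | amount = proteasome at 0.15 nM in the dispensed enzyme solution | schedule = 30 min compound-proteasome preincubation then 25 min substrate reaction, room temperature | measured by = fluorescence, ex 355 nm, em 460 nm | benchmarks = no-proteasome wells (full inhibition) and compound-free wells (no inhibition)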
# ATG4B inh = blocks human ATG4B protease cleavage of LC3 substrate | Q9Y4P1 | ATG4B cleavage of LC3-PLA2, NBD-HPC fluorescence, 1 h | inhibition, % at 8.33 µM | hit rate 0.51% among 340,000 | AID 504462; in the data active = inhibition above about 40%
# ALR inh = blocks human ALR sulfhydryl oxidase activity | P55789 | purified ALR, DTT oxidation, H2O2 HRP-luminol luminescence | inhibition, % (test concentration not listed) | hit rate 3.8% among 290,000;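 active = mean replicate inhibition above about 79%, with every replicate also reaching it, limit read from the data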
# Target sequence (P55789 whole entry, looked up): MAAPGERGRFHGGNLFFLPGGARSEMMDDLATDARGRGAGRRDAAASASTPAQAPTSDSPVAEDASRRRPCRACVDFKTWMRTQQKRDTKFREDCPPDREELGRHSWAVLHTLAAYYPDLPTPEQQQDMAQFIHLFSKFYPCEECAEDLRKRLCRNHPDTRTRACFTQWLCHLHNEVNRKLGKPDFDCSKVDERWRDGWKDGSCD
# NALP1 inh = inhibitors of NALP1 inflammasome in yeast; S. cerevisiae NALP1/ASC/caspase-1 growth, X-gal OD620, 72 h; inhibition, % at 10 µM; hit rate 0.61% among 280,000; AID 2071; in the data active = inhibition mostly above about 24%, no sharp cut-off; inactive = mostly below about 32%
# NALP3 yeast inh = inhibitors of NALP3 inflammasome in yeast; inhibition, % at 10 µM; Yeast reconstituted NLRP3/ASC/caspase-1, beta-gal luminescence, 24 h; hit rate 0.39% among 330,000; AID 2825;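 active = inhibition of 50% or more; inactive = inhibition below 50%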;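 note: plate controls were induced DMSO wells for no effect and uninduced yeast grown without galactose for full effect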
# The depositor's hits bear a star; i = inactive; ? = inconclusive; . = no result shown.
SMILES,Calb FLC,UCH37 inh,ATG4B inh,ALR inh,NALP1 inh,NALP3 yeast inh
CC(C)n1c(O)c(N=Nc2ccc(Cl)c(C(=O)O)c2)c2ccccc21,-3,15,1,27,.,-6
COC(=O)c1ccccc1NC(=S)NC(=O)c1ccccc1C,?,5,20,97*,18,5
Cc1ccc(Sc2ccc(S(=O)(=O)Nc3ccc(C(=O)O)cc3)cc2)cc1C,.,2,17,98*,.,6
COc1ccc(-c2csc(Nc3ccc(S(=O)(=O)Nc4cc(OC)nc(OC)n4)cc3)n2)cc1,50,-7,33,21,9,2
CCn1c(CNC(=O)c2cccs2)nnc1SCC(=O)Nc1ccc(Cl)cc1,10,2,-10,97*,5,9
Cc1cc(C(=O)NN=Cc2cc(C(C)(C)C)ccc2O)n[nH]1,.,-14,.,.,.,.
CCON=C(c1nonc1N)N1CCN(c2ccc([N+](=O)[O-])cc2)CC1,.,8,.,.,.,.
Fc1cc2ncn(Cc3ccccc3)c2cc1F,15,25*,-4,-3,1,0
Cc1ccc(OC(C)C(=O)NN=Cc2ccccn2)cc1 (configuration not stated),.,1,.,.,.,.
CC(=N\Nc1ccc(Cl)cc1)/C(=N/O)C(=O)Nc1ccccc1,5,.,0,99*,11,20
CCCN1Cc2cccc(C(=O)N3CCN(c4ccccc4)CC3)c2C1=O,-18,3,-6,58,15,18
Cc1sc2nc(CSc3nc4ccccc4s3)[nH]c(=O)c2c1C,7,2,.,99*,36*,5
COc1cc(C(C)=NN2CCN(c3ccccc3OC)CC2)ccc1O,.,5,.,.,.,.
Cc1ccc(NC(=O)CCC(=O)NN=Cc2ccc(O)cc2O)cc1,.,-8,.,.,.,.
Oc1ccc(-c2n[nH]c(=S)n2-c2ccc3c(c2)OCCO3)c(O)c1,-4,4,2,86*,19,.
CC(=NNc1ncc(Cl)cc1Cl)c1ccc(OC(F)F)cc1,.,2,.,.,.,.
C/C(=N\NC(=O)c1nn(C)c(C)c1Br)c1ccc(NC(=O)C2CCCC2)cc1,112*,.,-3,-4,-1,10
CCCN1C(=O)S/C(=C\c2ccc(N3CCOCC3)cc2C)C1=O,.,.,.,.,16,.
COc1ccc(-c2cc3nnc(-c4ccccc4)nc3s2)cc1,-8,.,2,94*,-49,17
Cc1ccc(-c2cc(C(=O)Nc3ccc(S(=O)(=O)Nc4onc(C)c4C)cc3)c3ccccc3n2)cc1,24,2,15,98*,-12,10
Cc1ccc(C(=O)NCCc2nnc3ccc(SCC(=O)Nc4ccccc4F)nn23)cc1,5,0,1,97*,13,-7
COc1ccc(S(=O)(=O)Nc2c(C(=O)O)[nH]c3ccccc23)cc1OC,-7,-6,2,10,15,-4
C=CCn1c(CSc2nnc(-c3ccccc3)n2C)n[nH]c1=S,-1,0,0,83*,9,11
O=C(CN1CCN(Cc2ccccc2)CC1)NN=C/C=C/c1ccccc1[N+](=O)[O-],.,8,.,.,.,.
CCN(CC)c1ccc(C=NNc2nc3ccccc3[nH]2)cc1,.,-34,.,.,.,.
SMILES,Calb FLC,UCH37 inh,ATG4B inh,ALR inh,NALP1 inh,NALP3 yeast inh
CCN(CC)C(=O)CSc1nc(O)c(Cc2ccccc2)c(=O)n1-c1ccc(C)cc1,-3,3,-5,8,-2,9
O=S(=O)(c1ccc(Br)cc1)N1CCN=C1SCc1cccnc1,?,2,-5,?,26,18
CCCCNC(=O)CSc1nc(O)cc(=O)n1C1CCCC1,11,3,-5,.,10,-11
COc1ccc(-c2nc(SC(CC(=O)NCc3ccccc3)c3ccc(OC)c(OC)c3)n[nH]2)cc1 (configuration not stated),-5,3,-24,95*,21,7
CCOC(=O)C(C(C)=NNC(=O)C1CC1c1ccccc1)C(C)C (configuration not stated),.,4,.,.,.,.
O=C(CSc1nnc(CSc2nc3ccccc3s2)o1)NC1CCCCC1,-17,-3,0,-8,15,17
Cc1ccc2cc(/C=C/C(=O)c3ccco3)c(Cl)nc2c1,25,4,3,11,.,31
